Test [1] has as its system Human immunodeficiency virus 1. As to the kind of experiment: Anti HIV-1 activity of selected N-acylthiocarbamates against Y181C resistant mutant. In kind it is functional, organism-based. The method, boiled down:
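Acutely infected MT-4 cells (1 × 10⁴ cells/well) incubated at 37 °C with serial compound dilutions (DMSO stock, diluted in medium) and Y181C mutant virus (NIH N119; titer 1.3 × 10⁶ CCID₅₀/mL) dosed to cause full cytopathogenicity by day 4. Viability read by MTT; EC₅₀ = concentration giving 50% protection from virus-induced cytopathogenicity.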

In test [2] the test system is Human immunodeficiency virus 1. The test can be described thus: Concentration required to reduce the amount of p24 by 90% in HIV-1 infected C8166 cultures. Particulars: Human immunodeficiency virus 1, C8166. The class given is functional, organism-based. The method, boiled down:
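C8166 cells (1 × 10^4/well) were infected with wt HIV-1 in the presence of graded compound concentrations, with DMSO stocks diluted in culture medium. After incubation at 37 °C, p24 antigen was measured by immunoenzymatic kit. EC90 is the concentration lowering p24 by 90%.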

The next test concerns MT4. The test can be described thus: Selectivity index which is the ratio of CC50 and EC50 was determined. In kind it is functional, Homo sapiens. The method, boiled down: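 MT-4 cells (1 × 10^4/well) were seeded with or without serial compound dilutions, then infected with HIV-1 IIIB at enough CCID50 for complete cytopathogenicity by day 4. Cultures were incubated at 37 °C and viability was read by MTT. […] Cytotoxicity was run in parallel on mock-infected cells, and SI = CC50/EC50. Data are means of three separate experiments.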

Test [3] has as its target Human immunodeficiency virus type 1 reverse transcriptase (Human immunodeficiency virus 1, UniProt Q72547). The test can be described thus: Activity of selected HIV-1 N-acylthiocarbamates in enzyme assay against Virion-Associated reverse transcriptase. The essentials: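 Virion-associated RT from stock virus disrupted with 0.5% NP-40. Incubation 60 min at 37 °C, then acid-insoluble radioactivity counted on glass fiber filters.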

Another test relates to MT-4 (Homo sapiens). As to the kind of experiment: Concentration required to reduce the viability of mock-infected MT-4 cells by 50% was determined by MTT method. Particulars: MT4.

Bounds are passed on as bounds.

The EC50 is the midpoint of the concentration-response curve. Broadly, the EC90 is the concentration at which the effect reaches the 90% level. The IC50 is the concentration that inhibits the measured activity by half. A lower IC50 goes with inhibition by little substance. As usually defined, the CC50 is the concentration that lowers cell viability or growth by half. Read a low CC50 as greater toxicity to the cells.

Consider `O=C1c2ccccc2C(=O)N1CCOC(=S)N(C(=O)c1ccco1)c1ccc(Cl)cc1`, for which, in test [1], the response was half-maximal at 1.7 µM (EC50). Moreover, in test [2], the 90% effect level (EC90) was put at 0.005 µM. In addition, in the test with MT4, the SI amounted to 5857. Further, the IC50 in test [3] was 2.3 µM. It took 41 µM to reach half-maximal cytotoxicity in the test on MT-4 (Homo sapiens) (CC50).

Regarding `O=C1c2ccccc2C(=O)N1CCOC(=S)N(C(=O)c1cccs1)c1ccc(Cl)cc1`, a half-maximal effect in test [1] (EC50) was put at 1 µM. This compound displayed a 90% effect concentration (EC90) in test [2] of 0.008 µM. Also, the SI with MT4 was greater than 25000. In test [3], this compound showed a 50% inhibitory concentration (IC50) of 2.5 µM. Also, the 50% cytotoxic concentration (CC50) in the test with MT-4 (Homo sapiens) is greater than 200 µM.
